Measurements reported in paper PMC9136965 (ACS Central Science, 2022).
Converted amounts (≈) assume the structure as drawn. Where two headings read alike, the source gives them in different places.

Columns and labels:
B. subtilis 168 cells = experiment: Bright-field microscopy of cell morphology; assay type: cell-based, Bacillus subtilis; settings: B. subtilis 168, bright-field microscopy, Figure 5A
B. subtilis 168 = experiment: Cell lytic assay; assay type: cell-based, Bacillus subtilis; settings: B. subtilis 168, LB, 4× MIC, OD600 at 37 °C, n = 3, Figure 5B
Method in brief: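 B. subtilis 168 cultures exposed to test compounds or reference antibiotics to tell lysis from growth arrest. Triplicate experiments (n = 3); values plotted as means with standard deviation (s.d.).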

Question: With CN[C@H](CC(C)C)C(=O)N[C@H]1C(=O)N[C@@H](CC(N)=O)C(=O)N[C@H]2C(=O)N[C@H]3C(=O)N[C@H](C(=O)N[C@H](C(=O)O)c4cc(O)cc(O)c4-c4cc3ccc4O)[C@H](O)c3ccc(c(Cl)c3)Oc3cc2cc(c3O[C@@H]2O[C@H](CO)[C@@H](O)[C@H](O)[C@H]2O[C@H]2C[C@](C)(N)[C@H](O)[C@H](C)O2)Oc2ccc(cc2Cl)[C@H]1O [vancomycin] as the compound, how does the MIC (M. tuberculosis H37Ra; H37Ra) read?
Answer: 2 µg/mL (≈ 1.38 µM)

Question: What does the source list for complestatin?
Answer: MIC (M. tuberculosis H37Ra): >128 µg/mL; growth morphology of treated cells (B. subtilis 168 cells): extended and twisted phenotype; bacteriostatic or lytic action (B. subtilis 168): bacteriostatic

Question: With corbomycin as the compound, how does the “growth morphology of treated cells” value (B. subtilis 168 cells) read?
Answer: extended and twisted phenotype

Question: And the “bacteriostatic or lytic action” value (B. subtilis 168)?
Answer: bacteriostatic
